{"data": "Assay results pooled from the literature", "KIT V559D": "Mast/stem cell growth factor receptor Kit (KIT, Homo sapiens, UniProt P10721, V559D)", "KIT V559D/V654A": "Mast/stem cell growth factor receptor Kit (KIT, Homo sapiens, UniProt P10721, V559D/V654A)", "KIT A829P": "Mast/stem cell growth factor receptor Kit (KIT, Homo sapiens, UniProt P10721, A829P)", "KIT L576P": "Mast/stem cell growth factor receptor Kit (KIT, Homo sapiens, UniProt P10721, L576P)", "KIT D816H": "Mast/stem cell growth factor receptor Kit (KIT, Homo sapiens, UniProt P10721, D816H)", "KIT T670I/V559D": "Mast/stem cell growth factor receptor Kit (KIT, Homo sapiens, UniProt P10721, T670I/V559D)", "KIT autoinhibited": "Mast/stem cell growth factor receptor Kit, autoinhibited (KIT, Homo sapiens, UniProt P10721)", "KIT D816V": "Mast/stem cell growth factor receptor Kit (KIT, Homo sapiens, UniProt P10721, D816V)", "KIT": "Mast/stem cell growth factor receptor Kit (KIT, Homo sapiens, UniProt P10721)", "note": "Each line is one published result; the experiments were not run side by side."}
{"Structure (SMILES)": "COc1cnc(Nc2cccc(S(N)(=O)=O)c2)nc1N1CCN(c2ccccc2)CC1", "target": "KIT V559D", "assay": "binding, competition with immobilised ligand", "setting": "1 µM", "remaining binding": "94%"}
{"Structure (SMILES)": "CN1CCN(c2ccc(Nc3nccc(-c4ccccc4)n3)cc2C(F)(F)F)CC1", "target": "KIT V559D/V654A", "assay": "binding", "setting": "10 µM", "remaining binding": "4%"}
{"Structure (SMILES)": "C[C@@H](c1ccc(-n2cnc3c(N)ncnc32)cc1)N1CCc2nn(C)c(Cc3ccccc3)c2C1=O", "target": "KIT V559D", "assay": "binding, competition with immobilised ligand", "setting": "0.1 µM", "remaining binding": "32%"}
{"Structure (SMILES)": "CNC(=O)[C@@H]1CC[C@@H](n2c(-c3ccc4cnccc4c3)nc3ccc(C(=O)NCc4cccc(C(N)=O)c4)cc32)C1", "target": "KIT A829P", "assay": "binding, competition with immobilised ligand", "setting": "1 µM", "remaining binding": "100%"}
{"Structure (SMILES)": "CN(c1nccc(-c2cnn3ncccc23)n1)C1CC1", "target": "KIT L576P", "assay": "binding", "setting": "1 µM", "remaining binding": "100%"}
{"Structure (SMILES)": "C[C@@H](c1cccc(C#N)c1)n1cc(Cl)cc(C(N)=O)c1=N", "target": "KIT D816H", "assay": "cell-free assay, competition with immobilised ligand", "setting": "1 µM", "remaining binding": "100%"}
{"Structure (SMILES)": "CN1CCN(c2ccc(Nc3nccc(-c4cccc([N+](=O)[O-])c4)n3)cc2C(F)(F)F)CC1", "target": "KIT T670I/V559D", "assay": "binding", "setting": "10 µM", "remaining binding": "0.15%"}
{"Structure (SMILES)": "c1cnn2ncc(-c3ccnc(N4CCC45COC5)n3)c2c1", "target": "KIT autoinhibited", "assay": "binding", "setting": "1 µM", "remaining binding": "56%"}
{"Structure (SMILES)": "O=C(c1ccc(Nc2ncc(Cl)c(-c3cc4ccccc4s3)n2)cc1)N1CCC(N2CCCC2)CC1", "target": "KIT autoinhibited", "assay": "binding, competition with immobilised ligand", "setting": "1 µM", "remaining binding": "74%"}
{"Structure (SMILES)": "C=CC(=O)N1CCC(C(=O)NCC(=O)N2CCN(c3nc(-c4cnc(N)nc4C(F)F)nc(N4CCOCC4)n3)CC2)CC1", "target": "KIT D816H", "assay": "binding, competition with immobilised ligand", "setting": "1 µM", "remaining binding": "100%"}
{"Structure (SMILES)": "COc1ncc2cc3ccccc3nc2c1C#N", "target": "KIT D816V", "assay": "cell-free assay, competition with immobilised ligand", "setting": "5 µM", "remaining binding": "95%"}
{"Structure (SMILES)": "c1cncc(-c2cccc(Nc3nccc(NC4CCCCC4)n3)c2)c1", "target": "KIT A829P", "assay": "binding, competition with immobilised ligand", "setting": "10 µM", "remaining binding": "27%"}
{"Structure (SMILES)": "C[C@H](NC(=O)c1cnc2n1[C@](C)(Cc1ccc(C#N)cc1)C(=O)N2c1cc(Cl)c(F)c(Cl)c1)C(=O)NC1(c2ccccn2)CC1", "target": "KIT D816H", "assay": "cell-free assay, competition with immobilised ligand", "setting": "1 µM", "remaining binding": "100%"}
{"Structure (SMILES)": "O=C(NCC1CCOCC1)c1n[nH]cc1NC(=O)c1c(F)cccc1F", "target": "KIT L576P", "assay": "binding, competition with immobilised ligand", "setting": "1 µM", "remaining binding": "100%"}
{"Structure (SMILES)": "Cc1cnc(Nc2ccc(C(=O)N3CCC(N4CCCC4)CC3)cc2)nc1-c1cc2ccccc2s1", "target": "KIT T670I/V559D", "assay": "binding, competition with immobilised ligand", "setting": "1 µM", "remaining binding": "10%"}
{"Structure (SMILES)": "Cc1nc(NC(=O)N2CCC[C@H]2C(N)=O)sc1-c1ccnc(C(C)(C)C(F)(F)F)c1", "target": "KIT autoinhibited", "assay": "binding, competition with immobilised ligand", "setting": "10 µM", "remaining binding": "100%"}
{"Structure (SMILES)": "O=C(Nc1c[nH]nc1C(=O)NC1CCNCC1)c1cc(F)cc(F)c1", "target": "KIT", "assay": "binding, competition with immobilised ligand", "setting": "1 µM", "remaining binding": "100%"}
{"Structure (SMILES)": "Cc1c(C(=O)O)cc(-c2ccc(C3CCNCC3)cc2)c2ccc(-c3ccc(C(F)(F)F)cc3)cc12", "target": "KIT D816H", "assay": "binding, competition with immobilised ligand", "setting": "1 µM", "remaining binding": "100%"}
{"Structure (SMILES)": "CN(C)c1nccc(-c2cnn3ncccc23)n1", "target": "KIT A829P", "assay": "binding", "setting": "1 µM", "remaining binding": "81%"}
{"Structure (SMILES)": "O=C(c1ccc(Nc2ncc(Cl)c(-c3ccc(Cl)s3)n2)cc1)N1CCC(N2CCCC2)CC1", "target": "KIT autoinhibited", "assay": "binding, competition with immobilised ligand", "setting": "1 µM", "remaining binding": "7.2%"}
{"Structure (SMILES)": "O=C(NCc1ncc(C(F)(F)F)cc1Cl)c1ccc2c(c1)C1(CCS(=O)(=O)CC1)[C@H](C1CC1)N2S(=O)(=O)c1ccc(F)cc1", "target": "KIT", "assay": "cell-free assay, competition with immobilised ligand", "setting": "1 µM", "remaining binding": "100%"}
{"Structure (SMILES)": "F[C@@H]1CCN(c2nccc(-c3cnn4ncccc34)n2)C1", "target": "KIT D816V", "assay": "binding", "setting": "1 µM", "remaining binding": "100%"}
{"Structure (SMILES)": "Nc1ncc2c(n1)-c1c([nH]c3ccc(C#CC4CC4)cc13)CCCC2", "target": "KIT L576P", "assay": "binding, competition with immobilised ligand", "setting": "1 µM", "remaining binding": "100%"}
{"Structure (SMILES)": "O=C(NCCCN1CCOCC1)c1ccc(Nc2nccc(-c3cc4ccccc4s3)n2)cc1", "target": "KIT A829P", "assay": "binding, competition with immobilised ligand", "setting": "1 µM", "remaining binding": "36%"}
{"Structure (SMILES)": "Cc1cnn2ncc(-c3ccnc(N(C)C)n3)c2c1", "target": "KIT D816H", "assay": "binding", "setting": "1 µM", "remaining binding": "83%"}
{"Structure (SMILES)": "O=C(NCCCN1CCOCC1)c1ccc(Nc2ncc(Cl)c(-c3ccc(Cl)s3)n2)cc1", "target": "KIT V559D/V654A", "assay": "binding, competition with immobilised ligand", "setting": "1 µM", "remaining binding": "9.9%"}
{"Structure (SMILES)": "CN(CCCC(F)(F)F)c1nccc(-c2cnn3ncccc23)n1", "target": "KIT V559D/V654A", "assay": "binding", "setting": "1 µM", "remaining binding": "100%"}
{"Structure (SMILES)": "COc1cc(-c2cn(C3CCc4c(F)cccc4N(CC(F)(F)F)C3=O)nn2)ccc1-n1cnc(C)c1 (stereo not drawn)", "target": "KIT L576P", "assay": "cell-free assay, competition with immobilised ligand", "setting": "1 µM", "remaining binding": "100%"}
{"Structure (SMILES)": "N[C@@H]1CCN(c2nccc(-c3cnn4ncccc34)n2)C1", "target": "KIT V559D", "assay": "binding", "setting": "1 µM", "remaining binding": "100%"}
{"Structure (SMILES)": "O=C(c1ccc(Nc2nccc(-c3cc4ccccc4s3)n2)cc1)N1CCC(N2CCCC2)CC1", "target": "KIT A829P", "assay": "binding, competition with immobilised ligand", "setting": "1 µM", "remaining binding": "31%"}
{"Structure (SMILES)": "Cc1cc(NC(=O)c2cccc(S(F)(F)(F)(F)F)c2)cc(-n2ccn3nc(-c4cccnc4)cc23)c1", "target": "KIT A829P", "assay": "cell-free assay, competition with immobilised ligand", "setting": "1 µM", "remaining binding": "100%"}
{"Structure (SMILES)": "C[C@@H]1CCN(c2nccc(-c3cnn4ncccc34)n2)C1", "target": "KIT D816H", "assay": "binding", "setting": "1 µM", "remaining binding": "79%"}
{"Structure (SMILES)": "CO[C@@H](C)c1c(Nc2ccc([C@@H](N(C)C(=O)C3CCS(=O)(=O)CC3)C(F)(F)F)cc2)cnc2cc(Cl)nn12", "target": "KIT T670I/V559D", "assay": "cell-free assay, competition with immobilised ligand", "setting": "1 µM", "remaining binding": "82%"}
{"Structure (SMILES)": "COc1cnc(Nc2cccc(S(N)(=O)=O)c2)nc1N1CCN(c2ccccc2)C(=O)C1", "target": "KIT D816V", "assay": "binding, competition with immobilised ligand", "setting": "1 µM", "remaining binding": "90%"}
{"Structure (SMILES)": "COc1cc(-c2cn(C3CCc4ccccc4N(CC(F)(F)F)C3=O)nn2)ccc1-n1ccc(C)n1 (stereo not drawn)", "target": "KIT autoinhibited", "assay": "cell-free assay, competition with immobilised ligand", "setting": "1 µM", "remaining binding": "100%"}
{"Structure (SMILES)": "CCN1CCN(Cc2ccc(C(=O)Nc3ccc(C)c(Oc4ccc5c(c4)CC(=O)N5)c3)cc2C(F)(F)F)CC1", "target": "KIT A829P", "assay": "binding, competition with immobilised ligand", "setting": "1 µM", "remaining binding": "100%"}
